In data set [1] the test system is Staphylococcus epidermidis. The data set is described as follows: Antimicrobial activity against Staphylococcus epidermidis RP26A. The data set is classed as functional. The gist of the method: (§1)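 MICs determined by the standard CLSI broth microdilution method on intact bacteria (E. coli MG1655; S. epidermidis RP26A).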
For another data set, the system named is Yersinia pestis. The data set is described as follows: Antimicrobial activity against Yersinia pestis KIM6+. The format is functional.
A short description of data set [2]: Inhibition of Escherichia coli type 1 signal peptidase using peptide substrate after 30 mins by fluorescence assay. The gist of the method:
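Purified E. coli SPase was assayed with the internally quenched fluorogenic peptide (Dabcyl)-AGHDAHA↓SET-(EDANS), with cleavage at the arrow separating the EDANS donor from the Dabcyl acceptor. IC50 was taken as the half-maximal inhibitory concentration.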

The subject of a further data set is HEK293. The data set is described as follows: Cytotoxicity against HEK293 cells up to 128 ug/ml after 24 hrs by resazurin dye based fluorescence assay. The format is cell-based. The conditions noted are these: human, hek293, 24 h.
The next data set relates to Escherichia coli. The data set is described as follows: Antimicrobial activity against Escherichia coli MG1655 by broth micro dilution method. The format is functional, organism-based. Particulars: K-12 substr. MG1655. In a few lines:
as §1

Converted amounts (≈) assume the structure as drawn. The source made the active and inactive calls. The rule behind the calls is not given here.

A word on the MIC: it is the lowest concentration found to suppress growth. Low values mean inhibition by little substance, high ones a need for much substance. For orientation: IC50 means the midpoint of a concentration-inhibition curve. Higher therefore signals a need for much substance. Regarding `C[C@@H](O)[C@H]1C(=O)N2C(C(=O)O)=C(S[C@@H]3CN[C@H](C(=O)N(C)C)C3)S[C@H]12`, the MIC was 32 mg/L (≈ 82.6 µM) in data set [1] and 64 mg/L (≈ 165 µM) in the data set on Yersinia pestis. This compound had an IC50 in data set [2] of 1.22 mg/L (≈ 3.15 µM).

In the case of `C[C@@H](O)[C@H]1C(=O)N2C(C(=O)O)=C(S[C@H]3CCNC3)S[C@H]12`, the MIC (in data set [1]; in the data set with Yersinia pestis) was 8 mg/L (≈ 25.3 µM) each time. In addition, in data set [2], the IC50 stood at 0.8 mg/L (≈ 2.53 µM).

As to `C[C@@H](O)[C@H]1C(=O)N2C(C(=O)O)=C(SCCN(C)C)S[C@H]12`, the MIC (in data set [1]; against Yersinia pestis) was over 128 mg/L throughout. For the same compound, the IC50 in data set [2] stood at 3.95 mg/L (≈ 12.4 µM).

Consider `C[C@@H](O)[C@H]1C(=O)N2C(C(=O)O)=C(SCCNC=N)S[C@H]12`, for which the results for the MIC (in data set [1]; against Yersinia pestis) were 8 mg/L (≈ 25.2 µM) and 16 mg/L (≈ 50.4 µM), respectively. Moreover, the Activity entry in the data set with HEK293 was “Non-Toxic”. Further, in data set [2], the IC50 was determined as 1.04 mg/L (≈ 3.28 µM).

Take `CNCCSC1=C(C(=O)O)N2C(=O)[C@H]([C@@H](C)O)[C@H]2S1`: the MIC (in data set [1]; with Yersinia pestis) was over 128 mg/L in each case. This compound also returned a half-maximal inhibitory concentration (IC50) in data set [2] of 6.37 mg/L (≈ 20.9 µM).

Regarding `C[C@@H](O)[C@H]1C(=O)N2C(C(=O)O)=C(SCCN)S[C@H]12`, the minimum inhibitory concentration (MIC) (in data set [1]; against Yersinia pestis) was 16 mg/L (≈ 55.1 µM) in each case. In the data set on HEK293, the Activity entry was “Non-Toxic”. Further, the IC50 in data set [2] was determined as 0.63 mg/L (≈ 2.17 µM).

Regarding `C[C@@H](O)[C@H]1C(=O)N2C(C(=O)O)=C(CCc3ccccn3)S[C@H]12`, the MIC in data set [1] was 16 mg/L (≈ 49.9 µM); against Yersinia pestis it was 32 mg/L (≈ 99.9 µM). In data set [2], this compound came in with an IC50 of 1.31 mg/L (≈ 4.09 µM).

Turning to `C[C@@H](O)[C@H]1C(=O)N2C(C(=O)O)=CS[C@H]12`, in the data set on Escherichia coli, the result was inactive. In addition, the MIC (in data set [1]; in the data set on Yersinia pestis) was 128 mg/L (≈ 595 µM) each time. Further, the IC50 in data set [2] is 2.99 mg/L (≈ 13.9 µM).

The compound `C[C@@H](O)[C@H]1C(=O)N2C(C(=O)O)=C(S[C@@H]3CC[S+]([O-])C3)S[C@H]12` (stereo not given in full) had an MIC in data set [1] of 16 mg/L (≈ 45.8 µM). The compound further returned an IC50 in data set [2] of 1.16 mg/L (≈ 3.32 µM).

`C[C@@H](O)[C@H]1C(=O)N2C(C(=O)O)=C(S[C@@H]3CCNC3)S[C@H]12`: the values for the MIC (in data set [1]; with Yersinia pestis) were 4 mg/L (≈ 12.6 µM) and 16 mg/L (≈ 50.6 µM), respectively. In addition, the Activity result in the data set on HEK293 is “Non-Toxic”. Also, the IC50 in data set [2] stood at 1.75 mg/L (≈ 5.53 µM).

In the case of `C[C@@H](O)[C@H]1C(=O)N2C(C(=O)O)=C(SCCO)S[C@H]12`, the MIC worked out at 8 mg/L (≈ 27.5 µM) in data set [1] and 32 mg/L (≈ 110 µM) with Yersinia pestis. The Activity entry in the data set on HEK293 was “Non-Toxic”. In data set [2], this compound registered an IC50 of 1.49 mg/L (≈ 5.11 µM).

On to `C[C@@H](O)[C@H]1C(=O)N2C(C(=O)O)=C(SCCOC(N)=O)S[C@H]12` [Sch-34343], for which the MIC in data set [1] came out at 4 mg/L (≈ 12 µM); against Yersinia pestis, 16 mg/L (≈ 47.9 µM). Further, the IC50 in data set [2] is 0.96 mg/L (≈ 2.87 µM).
